Measured values: publication PMC4505548 (Organic & biomolecular chemistry, 2008)

target: Neisseria meningitidis CSS (NmCSS), CMP-sialic acid synthetase (Neisseria meningitidis, UniProt P0A0Z8); experiment: capillary electrophoresis UV assay of CMP-Neu5Ac formation; type: biochemical; settings: 1000 µM; 1 mM CTP, 1 mM Neu5Ac, 20 mM MgCl2, Tris-HCl pH 8.5, 37 °C, 15 min
Procedure, shortened: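 Purified recombinant NmCSS (1.25 ng) in 200 mM Tris-HCl pH 8.5 with CTP, Neu5Ac and MgCl2, reacted with test compound at 1 mM for 15 min at 37 °C. Stopped with 10% SDS on ice (final 1% SDS). CMP-Neu5Ac measured by capillary electrophoresis with UV detection. Percent conversion calculated from a UV response standard curve of CTP and CMP-Neu5Ac.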

Chain of Neisseria meningitidis CSS (NmCSS), CMP-sialic acid synthetase (P0A0Z8 whole entry): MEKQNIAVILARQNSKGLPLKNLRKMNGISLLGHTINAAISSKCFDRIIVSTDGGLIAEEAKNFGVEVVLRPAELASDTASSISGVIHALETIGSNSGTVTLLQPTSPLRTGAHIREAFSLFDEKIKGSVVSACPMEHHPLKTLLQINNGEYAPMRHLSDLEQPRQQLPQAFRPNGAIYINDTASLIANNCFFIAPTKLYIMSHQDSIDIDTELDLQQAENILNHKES

First: Saturated sulfo-CDP [compound 12]
Second: Saturated sulfo-UDP [compound 22]
The “% Inhibition” value of the first is higher: 55 ± 4% for the first, 35 ± 2% for the second.

Compared with Sulfo-CDP [compound 5], Sulfo-CTP [compound 4] is lower in “% Inhibition” value: 47 ± 2% for the first, 39 ± 2% for the second.

In the case of Sulfo-UTP [compound 19], the “% Inhibition” value is reported as 33 ± 5%.
